cardiac RTF act: cardiac RTF calcium sensitization; IANBD-labeled TnC RTF fluorescence at EC20 calcium; 0% EC20 calcium, 100% full calcium; hit rate 0.24% among 340,000; P19429+P45379; activation, % at 7.2 µM;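 active = activation above the mean over all tested compounds plus 3 SD, cut at about 30% in these data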;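 also: rise in fluorescence read as greater calcium sensitivity of cardiac thin filaments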
CAL PDZ FP-1: human CAL PDZ-peptide interaction inhibition; Q9HD26; purified CAL PDZ, TMR-peptide fluorescence polarization, 1 h; inhibition, % at 20 µM; hit rate 0.02% among 330,000;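 active = highest replicate inhibition of at least 40%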
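System: tagged CAL PDZ domain. Schedule: 1 h room-temperature incubation prior to read. Signal: fluorescence polarization (mP). Measure: percent inhibition from loss of millipolarization.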
LANA DNA inh: blocks KSHV LANA C-terminal domain binding to DNA | hit rate 0.078% among 340,000 | MBP-C-LANA/FAM-LBS DNA binding, fluorescence polarization | inhibition, % at 9 µM;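 active = highest replicate inhibition at or above 60% at 9 µM, even if other replicates fall short; inactive = all replicates below 60% inhibition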
CAL PDZ FP-2: CAL PDZ (human) peptide binding inhibition; Q9HD26; inhibition, % at 24.9 µM; purified CAL PDZ, TMR-peptide fluorescence polarization, 1 h; hit rate 0.92% among 300,000;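 active = mean inhibition of at least 30% with at least half of replicates also reaching 30%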
Keap1-Nrf2 PPI: inhibitors of human Keap1-Nrf2 protein-protein interaction; Q14145; Keap1 Kelch-Nrf2 peptide fluorescence polarization, 1536-well; inhibition, % at 9.4 µM; hit rate 0.15% among 340,000; AID 504523; in the data active = inhibition above about 12%;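 also: human Keap1 Kelch domain with fluorescein labeled Nrf2 9mer peptide probe; higher means more block of Keap1 binding to Nrf2 peptide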
Target sequence (Q14145 whole entry, looked up, the tested form may be a part): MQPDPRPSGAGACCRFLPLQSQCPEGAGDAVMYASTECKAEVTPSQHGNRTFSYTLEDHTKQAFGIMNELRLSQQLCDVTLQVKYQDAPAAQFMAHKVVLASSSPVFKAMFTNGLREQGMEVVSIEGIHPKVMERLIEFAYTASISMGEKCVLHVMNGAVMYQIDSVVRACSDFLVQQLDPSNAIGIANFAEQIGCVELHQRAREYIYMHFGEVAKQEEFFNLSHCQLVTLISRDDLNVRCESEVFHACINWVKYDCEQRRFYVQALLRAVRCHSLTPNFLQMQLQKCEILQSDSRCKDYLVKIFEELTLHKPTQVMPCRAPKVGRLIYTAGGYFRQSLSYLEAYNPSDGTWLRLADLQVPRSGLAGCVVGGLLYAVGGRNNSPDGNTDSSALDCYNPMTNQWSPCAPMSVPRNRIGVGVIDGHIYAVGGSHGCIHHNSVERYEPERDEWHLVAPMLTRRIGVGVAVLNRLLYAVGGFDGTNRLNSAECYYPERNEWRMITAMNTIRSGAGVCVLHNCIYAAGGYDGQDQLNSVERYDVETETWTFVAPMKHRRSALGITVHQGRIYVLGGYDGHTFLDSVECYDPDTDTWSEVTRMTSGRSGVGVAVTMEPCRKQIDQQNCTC
Cardiac RTF inh: cardiac RTF calcium desensitization | P19429+P45379 | IANBD-labeled cardiac RTF, Ca2+ fluorescence | inhibition, % at 7.15 µM | hit rate 0.12% among 340,000 | AID 493244;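 active = inhibition above the mean inhibition of all tested compounds plus 3 SD, cut at about 17% in these data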;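 also: assay run at fixed EC70 calcium of 1.6 mM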
Of the large screens only hits and unclear results are named; the others gave an inactive call. An excerpt weighted towards active compounds, which were near 1.3% of everything screened.

CC(Sc1nnnn1C)C(=O)Nc1ccc2c(c1)OCCO2 (centres undefined)	CAL PDZ FP-2 44
Cc1nnc(SCC(=O)Nc2ccc3c(c2)OCCO3)n1N	none
CC(OC(=O)c1ccc(Cl)c([N+](=O)[O-])c1)C(=O)N1CCN(Cc2ccccc2)CC1 (centres undefined)	CAL PDZ FP-2 146.9
CCCNC(=S)Nc1ccc(Cl)cc1C	CAL PDZ FP-2 49.5
O=C1OC(c2ccccc2)(c2ccccc2)c2ccccc21	CAL PDZ FP-1 55
CCn1c(SCc2ccc(F)cc2)nnc1C1CCN(S(=O)(=O)c2ccc(OC)cc2)CC1	CAL PDZ FP-2 48.9
O=C(CSc1nnc(CNC(=O)c2ccccc2F)o1)NC1CCCC1	CAL PDZ FP-2 37
CC(=O)c1ccc(OCC(O)CNCc2ccc3c(c2)OCO3)cc1 (centres undefined)	CAL PDZ FP-2 42
CCn1c(SCC(=O)NC2CCCCC2)nnc1C(CO)NC(=O)c1ccccc1 (centres undefined)	none
COc1ccc(NC(=O)COC(=O)C2CC(=O)N(c3ccc(C)cc3)C2)cc1 (centres undefined)	none
COCCN(C(=O)CN1CCc2ccccc21)c1c(N)n(Cc2ccccc2)c(=O)[nH]c1=O	none
O=C(Nc1nc2c(s1)CN(Cc1ccccc1)CC2)c1cccc(S(=O)(=O)N2CCc3ccccc32)c1	cardiac RTF act 67.4
O=C(O)c1ccccc1C(=O)Nc1ccccc1	none
COC(=O)/C=C/c1ccccc1CN1[C@@H](CC(=O)OC)c2ccccc2S1(=O)=O	none
O=C(c1cccc(Cl)c1)N1CCC(C(=O)N2CCN(Cc3ccccc3)CC2)CC1	CAL PDZ FP-2 45
Cc1cccc(NC(=O)CCNC(=O)c2ccccc2)c1	none
CCCN(CCC)Cc1c(C(=O)N/N=C/C(C)=C\c2ccco2)nnn1-c1nonc1N	CAL PDZ FP-2 66
Cc1ccc(O)c(NC(=S)NC(=O)CC(C)C)c1	none
COCC1CCN(C(=O)c2ccc3oc(CCCc4ccccc4)nc3c2)C1 (centres undefined)	CAL PDZ FP-1 active
Cn1c(N)c(C(=O)COC(=O)Cc2ccc(Br)cc2)c(=O)n(C)c1=O	none
O=C(Nc1ccc(CN2CCOCC2)cc1)c1ccc(-c2cccc(Cl)c2)o1	CAL PDZ FP-2 89.2
Cc1cccc(C(=O)NCc2nnc(SCC(=O)Nc3nnc(C)s3)n2C)c1	none
O=C(COC(=O)Cc1ccc(F)cc1)NC1CCCCCC1	none
Cc1ccc(NC(=O)CSCC(=O)Nc2cccc(S(=O)(=O)N3CCCCCC3)c2)cc1	none (no result: CAL PDZ FP-2)
O=C(NN=Cc1c(O)ccc2ccccc12)c1ccncc1	cardiac RTF act 31
Cn1nc(C(=O)Nc2nc(-c3ccccn3)cs2)c2ccccc2c1=O	CAL PDZ FP-2 85
Cc1ccc(C2C(C#N)=C(N)SC(N)=C2C#N)c(C)c1	cardiac RTF act 81
N#Cc1cnc(Oc2ccc(Cl)cc2)nc1N	none
CC(C)(C)CN1CCNC(=O)C1CC(=O)NCCN1CCCc2ccccc21 (centres undefined)	CAL PDZ FP-2 55
COc1ccc(CN2C3CCC2CC(NC(=O)c2cccc(F)c2)C3)cc1 (centres undefined)	none
COCCN(C(=O)CSc1nnc(-c2ccccc2F)n1C)c1c(N)n(Cc2ccccc2)c(=O)[nH]c1=O	CAL PDZ FP-2 45
Cc1cc(C(=O)COC(=O)COc2ccc(C#N)cc2)c(C)n1C1CC1	none
Cc1cc(C)c(OCC(=O)Nc2ccc3c(c2)OCO3)cc1C	CAL PDZ FP-2 active
Fc1cccc2sc(N3CCOCC3)nc12	none
CC(C)N(C)S(=O)(=O)c1ccc(NC(=O)CSC(=S)N2CCCC2)cc1	none
Cc1c2ccccc2nc2c(F)c(NCCO)c(F)c(F)c12	cardiac RTF act 41.6
CCN(CC)CCCNc1ccc2ncn3c4ccc(O)cc4c(=O)c1c23	cardiac RTF act 292, LANA DNA inh 147, Keap1-Nrf2 PPI 108
CC(NS(=O)(=O)c1ccc(OCC(=O)NCc2ccncc2)cc1)c1ccccc1 (centres undefined)	none
CN1CCN(C(=O)Cn2ncc3c([nH]c4ccccc43)c2=O)CC1	none
CCOCCCNC(=O)N[C@H](C(=O)OC)C(C)CC (some centres undefined)	none
CCN1C(=O)/C(=C/C=C2\N(CC)c3cc(S(=O)(=O)N(C)C)ccc3N2c2ccccc2)SC1=S	cardiac RTF act 166.2
CC(C)N(Cc1ccccc1)C(=O)COC(=O)c1c(F)cccc1F	none (no result: CAL PDZ FP-2)
Cc1nnc(SCC(=O)c2ccc([N+](=O)[O-])cc2)s1	none (no result: CAL PDZ FP-2)
COc1ccc(-c2ccc(SCC(=O)c3ccccc3)nn2)cc1OC	CAL PDZ FP-2 71
O=C(CSc1nc2ncccc2[nH]1)Nc1ccccc1-c1ccccc1	none
Cc1ccc(O)c(NC(=S)NC(=O)C(C)C)c1	CAL PDZ FP-2 33.8
COc1ccc(OC)c(N(CC(=O)N2CCCCC2)S(=O)(=O)c2ccc(OC)c(OC)c2)c1	none
OCCNc1c2ccccc2nc2c(F)c(F)c(F)c(F)c12	none
Nc1c(N(CCC2=CCCCC2)C(=O)COc2ccc(F)cc2)c(=O)[nH]c(=O)n1Cc1ccccc1	none
Nc1cc(=O)[nH]c(SCC(=O)N2N=C(c3ccc4ccccc4c3)CC2c2ccccc2)n1 (centres undefined)	CAL PDZ FP-2 32
Cc1nn2c(NCCCN(C)C)c3c(nc2c1-c1ccccc1)CCC3	none (no result: CAL PDZ FP-1)
CN(C)c1ccc2nc3c(=O)[nH]c(=O)nc-3n(CC(O)C(O)C(O)CO)c2c1 (centres undefined)	cardiac RTF act 124.8 (no result: CAL PDZ FP-2)
COc1ccc(OC)c(CN2CCN(C(=O)c3cccc(S(=O)(=O)Nc4ccc(F)cc4)c3)CC2)c1	none
O=C(CSc1nnc(-c2ccccn2)n1Cc1ccccc1)Nc1ccc2c(c1)OCO2	CAL PDZ FP-2 32 (no result: CAL PDZ FP-1)
O=C(Cn1ncc2c([nH]c3ccccc32)c1=O)N1CCOCC1	CAL PDZ FP-2 39
Cc1cc(C)nc(CCNC(=O)CC2C(=O)NCCN2Cc2ccc(F)cc2Cl)n1 (centres undefined)	CAL PDZ FP-2 60
COc1ccc(C)cc1C(=O)CCC(=O)NCCc1ccc(S(N)(=O)=O)cc1	none
Cc1ccccc1N(C(=O)c1csnn1)C(C(=O)NC1CCCC1)c1ccncc1 (centres undefined)	CAL PDZ FP-2 32.5
NC(=O)C1CCN(c2nc(-c3cccnc3)cs2)CC1	Keap1-Nrf2 PPI 12.8

Screens as filed in PubChem BioAssay.
